In article PMC12612033 (Scientific Reports, 2025):

Biological target: Saccharomyces cerevisiae α-glucosidase (Saccharomyces cerevisiae, UniProt P53341)
Experiment: α-Glucosidase inhibition assay
Format: biochemical
Details: not given

Saccharomyces cerevisiae α-glucosidase, sequence (P53341 whole entry): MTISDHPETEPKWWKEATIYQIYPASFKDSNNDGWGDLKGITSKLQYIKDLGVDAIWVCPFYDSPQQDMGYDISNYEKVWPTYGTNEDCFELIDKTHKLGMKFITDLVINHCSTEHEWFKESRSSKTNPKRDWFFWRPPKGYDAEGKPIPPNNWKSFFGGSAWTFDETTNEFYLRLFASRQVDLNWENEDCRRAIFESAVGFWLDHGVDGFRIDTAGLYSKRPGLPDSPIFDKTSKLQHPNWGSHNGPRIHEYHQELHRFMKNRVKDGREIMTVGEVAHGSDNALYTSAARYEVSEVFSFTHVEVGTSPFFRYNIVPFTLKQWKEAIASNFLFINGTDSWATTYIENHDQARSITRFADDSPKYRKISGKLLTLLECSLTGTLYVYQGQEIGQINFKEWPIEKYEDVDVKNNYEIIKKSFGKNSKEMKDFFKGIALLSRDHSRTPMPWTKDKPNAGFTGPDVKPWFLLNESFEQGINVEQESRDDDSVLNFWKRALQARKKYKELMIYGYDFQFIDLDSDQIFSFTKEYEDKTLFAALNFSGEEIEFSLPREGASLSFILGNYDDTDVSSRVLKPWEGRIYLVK

| Compound | IC50 [µM] |
| --- | --- |
| Nc1c(-c2ccccc2)nc2ncnn2c1-c1ccccc1 [9a, 5,7-Diphenyl-[1,2,4]triazolo[1,5-a]pyrimidin-6-amine] | 97.02 ± 0.83 |
| Nc1c(-c2ccccc2)nc2ncnn2c1-c1ccc(Cl)cc1 [9c, 7-(4-Chlorophenyl)-5-phenyl-[1,2,4]triazolo[1,5-a]pyrimidin-6-amine] | 56.2 ± 0.68 |
| Nc1c(-c2ccccc2)nc2ncnn2c1-c1ccc(Br)cc1 [9f, 7-(4-Bromophenyl)-5-phenyl-[1,2,4]triazolo[1,5-a]pyrimidin-6-amine] | 65.09 ± 0.38 |
| Nc1c(-c2ccccc2)nc2ncnn2c1-c1cccs1 [9g, 5-Phenyl-7-(thiophen-2-yl)-[1,2,4]triazolo[1,5-a]pyrimidin-6-amine] | 140 ± 1.55 |
| Cc1ccc(-c2nc3ncnn3c(-c3ccccc3)c2N)cc1 [9h, 7-Phenyl-5-(p-tolyl)-[1,2,4]triazolo[1,5-a]pyrimidin-6-amine] | 94.52 ± 0.72 |
| Cc1ccc(-c2nc3ncnn3c(-c3cccs3)c2N)cc1 [9l, 7-(Thiophen-2-yl)-5-(p-tolyl)-[1,2,4]triazolo[1,5-a]pyrimidin-6-amine] | 151.3 ± 0.56 |
| Nc1c(-c2ccc(Cl)cc2)nc2ncnn2c1-c1ccccc1 [9q, 5-(4-Chlorophenyl)-7-phenyl-[1,2,4]triazolo[1,5-a]pyrimidin-6-amine] | 58.11 ± 0.34 |

Results, then the molecule that gave them:

| IC50 [µM] | Compound |
| --- | --- |
| 70.85 ± 0.27 | COc1ccc(-c2c(N)c(-c3ccccc3)nc3ncnn23)cc1 [9b, 7-(4-Methoxyphenyl)-5-phenyl-[1,2,4]triazolo[1,5-a]pyrimidin-6-amine] |
| 72.4 ± 0.98 | COc1ccc(-c2nc3ncnn3c(-c3ccccc3)c2N)cc1 [9m, 5-(4-Methoxyphenyl)-7-phenyl-[1,2,4]triazolo[1,5-a]pyrimidin-6-amine] |
| 52.66 ± 0.3 | COc1ccc(-c2nc3ncnn3c(-c3ccc(OC)cc3)c2N)cc1 [9n, 5,7-Bis(4-methoxyphenyl)-[1,2,4]triazolo[1,5-a]pyrimidin-6-amine] |
| 37.18 ± 0.23 | COc1ccc(-c2nc3ncnn3c(-c3ccc(Cl)cc3)c2N)cc1 [9o, 7-(4-Chlorophenyl)-5-(4-methoxyphenyl)-[1,2,4]triazolo[1,5-a]pyrimidin-6-amine] |
| 41.5 ± 0.56 | COc1ccc(-c2c(N)c(-c3ccc(Cl)cc3)nc3ncnn23)cc1 [9r, 5-(4-Chlorophenyl)-7-(4-methoxyphenyl)-[1,2,4]triazolo[1,5-a]pyrimidin-6-amine] |
| 24.32 ± 0.18 | Nc1c(-c2ccc(Cl)cc2)nc2ncnn2c1-c1ccc(Cl)cc1 [9s, 5,7-Bis(4-chlorophenyl)-[1,2,4]triazolo[1,5-a]pyrimidin-6-amine] |

Biological target: T1, α-glucosidase (Saccharomyces cerevisiae, UniProt P53341)
T1 sequence (P53341 whole entry): as above
Experiment: Circular dichroism spectroscopy of α-glucosidase secondary structure
Details: CD, α-glucosidase in the presence of 9s
Procedure, shortened: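 Far-UV CD spectra (190–240 nm) recorded for yeast α-glucosidase alone and for its complex with the test compound. Spectra were deconvoluted into α-helix, β-sheet, β-turn and random-coil fractions, and the complex was compared with native enzyme.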

| Random coils content of α-glucosidase [%] | α-Helix content of α-glucosidase [%] | β-Turn content of α-glucosidase [%] | Compound |
| --- | --- | --- | --- |
| 0 | 41.2 | 51.4 | Nc1c(-c2ccc(Cl)cc2)nc2ncnn2c1-c1ccc(Cl)cc1 [9s, 5,7-Bis(4-chlorophenyl)-[1,2,4]triazolo[1,5-a]pyrimidin-6-amine] |

Tested on: α-amylase
Experiment: α-Amylase inhibition assay
Format: biochemical
Details: at a concentration of 100 µM, mean ± SD

| Inhibition of α-amylase activity (%) | Compound |
| --- | --- |
| 50.1 ± 0.5 | C[C@H]1O[C@H](O[C@H]2[C@H](O)[C@@H](O)[C@@H](O[C@H]3[C@H](O)[C@@H](O)C(O)O[C@@H]3CO)O[C@@H]2CO)[C@H](O)[C@@H](O)[C@@H]1N[C@H]1C=C(CO)[C@@H](O)[C@H](O)[C@H]1O (stereo partly drawn) [Acarbose] |

Biological target: T1, α-glucosidase
Experiment: α-Glucosidase kinetic study
Format: biochemical
Details: Lineweaver–Burk plot; Km increases, Vmax unchanged

| Mode of inhibition | Compound |
| --- | --- |
| competitive | Nc1c(-c2ccc(Cl)cc2)nc2ncnn2c1-c1ccc(Cl)cc1 [9s, 5,7-Bis(4-chlorophenyl)-[1,2,4]triazolo[1,5-a]pyrimidin-6-amine] |
